According to ChEMBL document CHEMBL1137646, “Intracellular metabolism and persistence of the anti-human immunodeficiency virus activity of 2',3'-didehydro-3'-deoxy-4'-ethynylthymidine, a novel thymidine analog” (Antimicrob Agents Chemother, 2007):
Each block holds one molecule with its values, some of them ahead of it. Activity calls are given as the source filed them. The calls are words filed in the database; no cut-off is given here.

Tests used:
[1] = target: Human immunodeficiency virus type 1 reverse transcriptase (Human immunodeficiency virus 1) (UniProt Q72547); assay: Ratio of Ki to Km for HIV1 reverse transcriptase
CCRF-CEM [2] = assay: Drug metabolism in human CEM cells assessed as radioactive zidovudine monophosphate accumulation at 2 uM after 2 hrs assessed per 10^6 cells; assay type: ADME, cell-based
Summary of the method: (§1)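 CEM cells (2 x 10^7/ml) in RPMI 1640 with 10% dialyzed FBS were incubated at 37°C with 2 µM [3H]analog (75 mCi/mmol) and harvested at 2, 4, 8, 12, 16 and 24 h. Cells were washed in ice-cold PBS with 20 µM dipyridamole and extracted with 15% TCA. Neutralized extracts were separated on a Partisil SAX column with an H2O to 300 mM potassium phosphate gradient and radiometric detection, reported as pmol/10^6 cells, mean ± SD of three experiments.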

CCRF-CEM [3] = assay: Drug metabolism in human CEM cells assessed as radioactive zidovudine diphosphate accumulation at 2 uM after 2 hrs assessed per 10^6 cells; assay type: ADME, cell-based; summary of the method: as §1
CCRF-CEM [4] = assay: Drug metabolism in human CEM cells assessed as radioactive zidovudine triphosphate accumulation at 2 uM after 2 hrs assessed per 10^6 cells; assay type: ADME, cell-based; summary of the method: as §1
CCRF-CEM [5] = assay: Drug metabolism in human CEM cells assessed as radioactive 2', 3'-didehydro-3'-deoxy-4'-ethynylthymidine monophosphate accumulation at 2 uM after 12 hrs assessed per 10^6 cells; assay type: ADME, cell-based; summary of the method: as §1
CCRF-CEM [6] = assay: Drug metabolism in human CEM cells assessed as radioactive 2', 3'-didehydro-3'-deoxy-4'-ethynylthymidine diphosphate accumulation at 2 uM after 12 hrs assessed per 10^6 cells; assay type: ADME, cell-based; summary of the method: as §1
CCRF-CEM [7] = assay: Drug metabolism in human CEM cells assessed as radioactive 2', 3'-didehydro-3'-deoxy-4'-ethynylthymidine triphosphate accumulation at 2 uM after 12 hrs assessed per 10^6 cells; assay type: ADME, cell-based; summary of the method: as §1
CCRF-CEM [8] = assay: Drug metabolism in human CEM cells assessed as radioactive zidovudine monophosphate accumulation at 2 uM assessed per 10^6 cells; assay type: ADME, cell-based; settings: TDE = time-dependent effect; summary of the method: as §1
CCRF-CEM [9] = assay: Drug metabolism in human CEM cells assessed as radioactive zidovudine diphosphate accumulation at 2 uM assessed per 10^6 cells; assay type: ADME, cell-based; settings: TDE = time-dependent effect; summary of the method: as §1
CCRF-CEM [10] = assay: Drug metabolism in human CEM cells assessed as radioactive zidovudine triphosphate accumulation at 2 uM assessed per 10^6 cells; assay type: ADME, cell-based; settings: TDE = time-dependent effect; summary of the method: as §1
CCRF-CEM [11] = assay: Drug metabolism in human CEM cells assessed as radioactive 2', 3'-didehydro-3'-deoxy-4'-ethynylthymidine monophosphate accumulation at 2 uM assessed per 10^6 cells; assay type: ADME, cell-based; settings: TDE = time-dependent effect; summary of the method: as §1
CCRF-CEM [12] = assay: Drug metabolism in human CEM cells assessed as radioactive 2', 3'-didehydro-3'-deoxy-4'-ethynylthymidine diphosphate accumulation at 2 uM assessed per 10^6 cells; assay type: ADME, cell-based; settings: TDE = time-dependent effect; summary of the method: as §1
CCRF-CEM [13] = assay: Drug metabolism in human CEM cells assessed as radioactive 2', 3'-didehydro-3'-deoxy-4'-ethynylthymidine triphosphate accumulation at 2 uM assessed per 10^6 cells; assay type: ADME, cell-based; settings: TDE = time-dependent effect; summary of the method: as §1
CCRF-CEM [14] = assay: Drug metabolism in human CEM cells assessed as radioactive stavudine monophosphate accumulation at 2 uM assessed per 10^6 cells; assay type: ADME, cell-based; settings: TDE = time-dependent effect; summary of the method: as §1
CCRF-CEM [15] = assay: Drug metabolism in human CEM cells assessed as radioactive stavudine diphosphate accumulation at 2 uM assessed per 10^6 cells; assay type: ADME, cell-based; settings: TDE = time-dependent effect; summary of the method: as §1
CCRF-CEM [16] = assay: Drug metabolism in human CEM cells assessed as radioactive stavudine triphosphate accumulation at 2 uM assessed per 10^6 cells; assay type: ADME, cell-based; settings: TDE = time-dependent effect; summary of the method: as §1
CCRF-CEM [17] = assay: Stability in human CEM cells assessed as intracellular radioactive phosphorylated metabolite accumulation at 2 uM incubated for 24 hrs measured after 8 hrs of compound removal assessed per 10^6 cells; assay type: ADME, cell-based
Summary of the method: (§2)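 CEM cells were loaded with 2 µM [3H]analog (75 mCi/mmol) for 24 h, washed, and resuspended in drug-free medium. Intracellular metabolites were then measured by SAX-HPLC with radiometric detection at 0, 2, 4, 8, 12 and 24 h after removal. Values are pmol/10^6 cells, mean ± SD of three experiments.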

CCRF-CEM [18] = assay: Stability in human CEM cells assessed as intracellular radioactive triphosphate metabolite accumulation at 2 uM incubated for 24 hrs measured after 24 hrs of compound removal assessed per 10^6 cells; assay type: ADME, cell-based; summary of the method: as §2
[19] = system: Human immunodeficiency virus 1; assay: Antiviral activity against 0.1 MOI HIV1 3B infected in human TZM-b1 cells assessed as inhibition of viral replication at 0.13 uM after 24 hrs by luciferase assay; assay type: functional; settings: Human immunodeficiency virus 1, 3B, TZM-b1, 24 h
Summary of the method: (§3)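 TZM-bl cells were plated at 0.5 x 10^4 per well in phenol red-free RPMI 1640 and allowed to adhere 15-18 h at 37°C. After a medium change, drug was added with quintuple wells per concentration, and cells were infected at the same time with HIV-1 IIIB at MOI 0.1. After 24 h, cells were lysed and luciferase was read minus the uninfected background. Values are percentage of mean luminescence in drug-free wells.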

[20] = system: Human immunodeficiency virus 1; assay: Antiviral activity against 0.1 MOI HIV1 3B infected in human TZM-b1 cells assessed as inhibition of viral replication after 24 hrs by luciferase assay; assay type: functional, organism-based
Summary of the method: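 TZM-bl cells in phenol red-free RPMI 1640 were infected with HIV-1 IIIB (MOI 0.1) at the time of adding drug at various concentrations, and drug and virus stayed together for 24 h. Lysate luciferase was measured with uninfected background subtracted, in quintuple wells. Inhibition was the mean signal relative to drug-free infected cells.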

[21] = system: Human immunodeficiency virus 1; assay: Antiviral activity against 0.1 MOI HIV1 3B in 24 hrs pretreated human TZM-b1 cells infected 24 hrs post drug removal assessed as inhibition of viral replication at 0.04 to 0.22 uM measured 24 hrs postinfection by luciferase assay; assay type: functional, organism-based
Summary of the method: (§4)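 TZM-bl cells were plated in phenol red-free RPMI 1640, allowed to adhere 15–18 h at 37°C, then exposed to a range of drug concentrations for 24 h. Medium was changed to remove extracellular drug, and cells were infected with HIV-1 IIIB (MOI 0.1) at 0, 24 or 48 h after removal. Luciferase was read 24 h post-infection with uninfected-cell background subtracted, in quintuple wells, and expressed relative to no-drug wells.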

[22] = system: Human immunodeficiency virus 1; assay: Antiviral activity against 0.1 MOI HIV1 3B infected in human TZM-b1 cells assessed as inhibition of viral replication at 0.02 uM after 24 hrs by luciferase assay; assay type: functional; settings: Human immunodeficiency virus 1, 3B, TZM-b1, 24 h; summary of the method: as §3
[23] = system: Human immunodeficiency virus 1; assay: Antiviral activity against 0.1 MOI HIV1 3B in 24 hrs pretreated human TZM-b1 cells infected 48 hrs post drug removal assessed as inhibition of viral replication at 0.04 to 0.22 uM measured 24 hrs postinfection by luciferase assay; assay type: functional, organism-based; summary of the method: as §4
[24] = system: Human immunodeficiency virus 1; assay: Antiviral activity against 0.1 MOI HIV1 3B infected in human TZM-b1 cells assessed as inhibition of viral replication at 0.18 uM after 24 hrs by luciferase assay; assay type: functional; settings: Human immunodeficiency virus 1, 3B, TZM-b1, 24 h; summary of the method: as §3
[25] = system: Human immunodeficiency virus 1; assay: Antiviral activity against 0.1 MOI HIV1 3B infected in human TZM-b1 cells assessed as inhibition of viral replication at 0.22 uM after 24 hrs by luciferase assay; assay type: functional; settings: Human immunodeficiency virus 1, 3B, TZM-b1, 24 h; summary of the method: as §3

Ki/Km [1]: 0.15
SMILES: C#C[C@@]1(COP(=O)(O)OP(=O)(O)OP(=O)(O)O)C=C[C@H](n2cc(C)c(=O)[nH]c2=O)O1

Ki/Km [1]: 1.1
SMILES: Cc1cn([C@H]2C=C[C@@H](COP(=O)(O)OP(=O)(O)OP(=O)(O)O)O2)c(=O)[nH]c1=O

SMILES: Cc1cn([C@H]2C[C@H](N=[N+]=[N-])[C@@H](CO)O2)c(=O)[nH]c1=O [ZIDOVUDINE]
Activity (CCRF-CEM [2]): 90 pmol
Activity (CCRF-CEM [3]): 90 pmol
Activity (CCRF-CEM [4]): 90 pmol
Activity (CCRF-CEM [5]): 18 pmol
Activity (CCRF-CEM [6]): 18 pmol
Activity (CCRF-CEM [7]): 18 pmol
Activity (CCRF-CEM [8]): tde
Activity (CCRF-CEM [9]): tde
Activity (CCRF-CEM [10]): tde
Activity (CCRF-CEM [11]): tde
Activity (CCRF-CEM [12]): tde
Activity (CCRF-CEM [13]): tde
Activity (CCRF-CEM [14]): tde
Activity (CCRF-CEM [15]): tde
Activity (CCRF-CEM [16]): tde
Stability (CCRF-CEM [17]): 2.33 pmol
Stability (CCRF-CEM [18]): 0.14 pmol
inhibition at 0.13 µM [19]: 50%
inhibition [20]: Dose-dependent effect
inhibition [21]: inactive
inhibition at 0.02 µM [22]: 50%
inhibition [23]: inactive
inhibition at 0.18 µM [24]: 50%
inhibition at 0.22 µM [25]: 50%
